Test results: ChEMBL document CHEMBL1208693, “Synthesis and evaluation of novel antifungal agents-quinoline and pyridine amide derivatives” (2010)
≈ marks a conversion by molar mass, not a printed value.

What was measured:
Format in all cases: functional
[1] = tested on: Candida albicans; test: Antifungal activity against Candida albicans E81022 after 2 days by broth-microdilution method; settings: E81022, 48 h
Procedure, shortened: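 Yeast broth microdilution following CLSI M27-A3, slightly modified. Cells were subcultured in Sabouraud dextrose broth at 35 °C for 1–2 days, then inoculated at 2×10^3–2×10^4 cells/mL. Compounds in twofold DMSO dilutions gave final concentrations of 0.05–200 µg/mL; the control was 1% DMSO. Incubation was 35 °C for 2 days. MIC was the lowest concentration with a visually prominent turbidity drop relative to control.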

[2] = tested on: Saccharomyces cerevisiae; test: Antifungal activity against Saccharomyces cerevisiae KE744 after 2 days by broth-microdilution method; settings: KE744, 48 h
Procedure, shortened: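 S. cerevisiae strain overexpressing GWT1 from the GAPDH promoter, grown in SD ura- medium at 30 °C for 1–2 days. Modified CLSI broth microdilution used 2×10^3–2×10^4 cells/mL. Final compound concentrations were 0.05–200 µg/mL from twofold DMSO dilutions, with 1% DMSO as control. Incubation was 30 °C for 2 days. MIC was the lowest concentration visibly and prominently reducing turbidity versus control.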

[3] = tested on: Saccharomyces cerevisiae; test: Antifungal activity against Saccharomyces cerevisiae KE743 […] after 2 days by broth-microdilution method; settings: KE743, 48 h
Procedure, shortened: (§1)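 Broth microdilution (modified CLSI M27-A3) on S. cerevisiae KE743 (control) and KE744 (GWT1 overexpressed from GAPDH promoter), precultured in SD ura- at 30 °C for 1–2 days. Inoculum 2 × 10^3–2 × 10^4 cells/ml. Twofold dilutions at 0.05–200 µg/mL final, from DMSO; 1% DMSO control. Incubated 30 °C, 2 days. MIC is the lowest concentration with a prominent visual turbidity decrease; KE744/KE743 MICs compared.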

[4] = tested on: Saccharomyces cerevisiae; test: Ratio of MIC for Saccharomyces cerevisiae KE744 to Saccharomyces cerevisiae KE743 […]; procedure, shortened: as §1
[5] = tested on: Aspergillus fumigatus; test: Antifungal activity against Aspergillus fumigatus Tsukuba after 2 days by broth-microdilution method; settings: 48 h
Procedure, shortened: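 CLSI M38-A2 broth microdilution, slightly modified. Conidia came from a one-week PDA culture at 35 °C and were stored at −80 °C. Inoculum was 2×10^3–2×10^4 conidia/mL. Compounds were serially twofold diluted from DMSO stock to final concentrations of 0.05–200 µg/mL; the control was 1% DMSO. Plates were incubated at 35 °C for 2 days. MIC was the lowest concentration giving a visually prominent turbidity decrease versus control.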

[6] = tested on: Candida albicans; test: Ratio of compound MIC to Amphotericin B MIC for Candida albicans E81022

| Structure (SMILES) | MIC [1] | MIC [2] | MIC [3] | Ratio [4] | MIC [5] | Ratio [6] |
| --- | --- | --- | --- | --- | --- | --- |
| CCCCc1ccc(Cc2nccc3ccccc23)cc1 | 1.56 µg/mL (≈ 5.66 µM) | – | – | – | – | – |
| Nc1ccc(C(=O)NCc2ccc(Oc3cccc(F)c3)s2)cn1 | 1.56 µg/mL (≈ 4.54 µM) | > 12.5 µg/mL | 1.56 µg/mL (≈ 4.54 µM) | >8 | – | – |
| OC(Cn1cncn1)(Cn1cncn1)c1ccc(F)cc1F [FLUCONAZOLE] | 0.39 µg/mL (≈ 1.27 µM) | 6.25 µg/mL (≈ 20.4 µM) | 6.25 µg/mL (≈ 20.4 µM) | 1 | – | – |
| Nc1ncccc1C(=O)NCc1ccc(Cc2ccccc2)s1 | 0.05 µg/mL (≈ 0.155 µM) | – | – | – | 0.78 µg/mL (≈ 2.41 µM) | 2 |
| Nc1ccc(C(=O)NCc2ccc(Oc3ccc(F)cc3)s2)c(N)n1 | 0.39 µg/mL (≈ 1.09 µM) | 12.5 µg/mL (≈ 34.9 µM) | 0.78 µg/mL (≈ 2.18 µM) | 16 | 0.78 µg/mL (≈ 2.18 µM) | 2 |
| O=C(NCc1ccc(Oc2ccccc2)s1)c1cnc2[nH]ccc2c1 | 0.39 µg/mL (≈ 1.12 µM) | > 12.5 µg/mL | 0.2 µg/mL (≈ 0.572 µM) | >64 | 3.13 µg/mL (≈ 8.96 µM) | 2 |
| Nc1ccc(C(=O)NCc2ccc(Oc3ccccc3)s2)c(N)n1 | 0.78 µg/mL (≈ 2.29 µM) | > 12.5 µg/mL | 1.56 µg/mL (≈ 4.58 µM) | >8 | 1.56 µg/mL (≈ 4.58 µM) | 2 |
| C[C@@H]1[C@H](O)[C@@H](C)/C=C/C=C/C=C/C=C/C=C/C=C/C=C/[C@H](O[C@@H]2O[C@H](C)[C@@H](O)[C@H](N)[C@@H]2O)C[C@@H]2O[C@](O)(C[C@@H](O)C[C@@H](O)[C@H](O)CC[C@@H](O)C[C@@H](O)CC(=O)O[C@H]1C)C[C@H](O)[C@H]2C(=O)O [AMPHOTERICIN B] | 1.56 µg/mL (≈ 1.69 µM) | 0.78 µg/mL (≈ 0.844 µM) | 0.78 µg/mL (≈ 0.844 µM) | 1 | 0.78 µg/mL (≈ 0.844 µM) | – |
| O=C(NCc1ccc(Oc2cccc(F)c2)s1)c1ccc2ncccc2c1 | 0.1 µg/mL (≈ 0.264 µM) | 3.13 µg/mL (≈ 8.27 µM) | 0.025 µg/mL (≈ 0.0661 µM) | 128 | 1.56 µg/mL (≈ 4.12 µM) | 2 |
| Nc1ncccc1C(=O)NCc1ccc(Oc2cccc(F)c2)s1 | 0.05 µg/mL (≈ 0.146 µM) | 12.5 µg/mL (≈ 36.4 µM) | 0.1 µg/mL (≈ 0.291 µM) | 128 | 0.78 µg/mL (≈ 2.27 µM) | 2 |
